Reference: ChEMBL document CHEMBL1142507, “Novel potent and selective Ca2+ release-activated Ca2+ (CRAC) channel inhibitors. Part 3: synthesis and CRAC channel inhibitory activity of 4'-[(trifluoromethyl)pyrazol-1-yl]carboxanilides” (Bioorg Med Chem, 2008)

What was measured:
Jurkat [1] = assay: Inhibition of CRAC channel-mediated calcium influx in human Jurkat cells at 10 uM; format: cell-based
In short: (§1)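 Jurkat cells (2 × 10⁶ cells/ml) loaded with 1 µM Fura-2/AM for 45 min at room temperature in HEPES buffer pH 7.4 (NaCl 137, KCl 5.8, MgCl₂ 1, CaCl₂ 2.5, glucose 5, HEPES 10 mM), then washed. Thapsigargin-induced Ca²⁺ influx read by 340/380 nm excitation, 500 nm emission, with cell-free compound fluorescence subtracted. IC50 taken from percent inhibition.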

[2] = Inhibition of CRAC channel-mediated calcium influx in human Jurkat cells; format: cell-based; in short: as §1
[3] = Inhibition of VOC channel-mediated calcium influx in […] PC12-h5 cells; format: cell-based; conditions: Rattus norvegicus, PC-12
In short: (§2)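 PC12-h5 cells (1 × 10⁶ cells/ml) loaded with 1 µM Fura-2/AM for 45 min at room temperature in HEPES buffer pH 7.4, then washed. Depolarized with 50 mM KCl for 20 min. Intracellular Ca²⁺ measured at the 20 min endpoint from the 340/380 nm excitation ratio (500 nm emission), with compound autofluorescence subtracted.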

Jurkat [4] = assay: Selectivity ratio of IC50 for VOC channel in […] PC12-h5 cells over IC50 for CRAC channel in human Jurkat cells
PC-12 = assay: Inhibition of VOC channel-mediated calcium influx in […] PC12-h5 cells at 10 uM; format: cell-based; conditions: Rattus norvegicus; in short: as §2
Jurkat [5] = assay: Inhibition of PHA-induced IL2 production in human Jurkat T lymphocytes; format: functional, cell-based
In short: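 Jurkat T cells (5 × 10⁶ cells/ml) stimulated with PHA (20 µg/ml) for 20 h. IL-2 in the supernatant quantified by human IL-2 ELISA.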

Mus musculus [6] = assay: Inhibition of trinitrochlorobenzene-induced contact hypersensitivity in 1 hr before pretreated CD1 mouse assessed as ear swelling at 30 mg/kg, po; format: functional
In short: (§3)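 Mice challenged with TNCB on both sides of the ear pinna. Compound given orally 1 h before TNCB exposure, with 0.5% MC vehicle given orally to control animals. Ear thickness measured by dial gauge 24 h after challenge and swelling calculated from the pre-exposure value.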

Rattus norvegicus = assay: Inhibition of ovalbumin-induced airway eosinophilia in BN rat po dosed 1 hr before antigen challenge assessed as number of eosinophils in bronchoalveolar levage fluid after 24 hrs; format: functional; conditions: Lung
In short: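 Sensitized rats were challenged 3 weeks later with aerosolized 1% (w/v) ovalbumin for 15 min. Compound given orally 1 h before exposure. BAL performed 24 h after challenge. Total white cells counted with a blood cell counter. Eosinophils identified morphologically on smears and eosinophil number per animal calculated. ED50 derived.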

Mus musculus [7] = assay: Inhibition of trinitrochlorobenzene-induced contact hypersensitivity in 1 hr before orally pretreated CD1 mouse assessed as ear swelling; format: functional; conditions: CD1, po; in short: as §3

Row | Structure (SMILES) | inhibition (Jurkat [1]) [%] | IC50 [2] [nM] | IC50 [3] [µM] | Ratio IC50 (Jurkat [4]) | inhibition (PC-12) [%] | IC50 (Jurkat [5]) [nM] | inhibition in vivo at 30 mg/kg (Mus musculus [6]) [%] | ED50 (Rattus norvegicus) [mg/kg] | ED50 (Mus musculus [7]) [mg/kg]
1 | O=C(Nc1ccc(-n2nc(C(F)(F)F)cc2C(F)(F)F)cc1)c1c[nH]cn1 | 29 | – | – | – | – | – | – | – | –
2 | Cc1nnsc1C(=O)Nc1ccc(-n2nc(C(F)(F)F)c3c2CCC3)cc1 | – | 400 | 3.5 | 8.8 | – | – | – | – | –
3 | Cc1ccnc(C)c1C(=O)Nc1ccc(-n2nc(C(F)(F)F)cc2C(F)(F)F)cc1 | – | 1600 | – | – | – | – | – | – | –
4 | Nc1cncc(C(=O)Nc2ccc(-n3nc(C(F)(F)F)cc3C(F)(F)F)cc2)c1 | – | 270 | – | > 37 | 14 | 160 | 59 | 4.4 | –
5 | O=C(Nc1ccc(-n2nc(C(F)(F)F)cc2C(F)(F)F)cc1)c1ccncc1 | – | 240 | 10 | 42 | – | 16 | 25 | – | –
6 | COc1ncccc1C(=O)Nc1ccc(-n2nc(C(F)(F)F)cc2C(F)(F)F)cc1 | – | 120 | 2.9 | 24 | – | – | – | – | –
7 | O=C(Nc1ccc(-n2nc(C(F)(F)F)cc2C(F)(F)F)cc1)c1cnccc1Cl | – | 160 | 5.1 | 32 | – | 18 | -18 | – | –
8 | Cc1ccc(C(=O)Nc2ccc(-n3nc(C(F)(F)F)cc3C(F)(F)F)cc2)cn1 | – | 220 | – | > 45 | 27 | 94 | 46 | – | –
9 | O=C(Nc1ccc(-n2nc(C(F)(F)F)cc2C(F)(F)F)cc1)c1cnccc1O | 21 | – | – | – | – | – | – | – | –
10 | O=C(Nc1ccc(-n2nc(C(F)(F)F)cc2C(F)(F)F)cc1)c1ccccn1 | 14 | – | – | – | – | – | – | – | –
11 | O=C(Nc1ccc(-n2nc(C(F)(F)F)cc2C(F)(F)F)cc1)c1cncs1 | – | 960 | 10 | 10 | – | – | – | – | –
12 | Cc1nnsc1C(=O)Nc1ccc(-n2ccc(C(F)(F)F)n2)cc1 | 40 | – | – | – | – | – | – | – | –
13 | Cc1nnsc1C(=O)Nc1ccc(-n2nc(C(F)(F)F)cc2C#N)cc1 | – | 220 | – | > 45 | 45 | – | – | – | –
14 | Cc1nnsc1C(=O)Nc1ccc(-n2nc(C(F)(F)F)cc2Br)cc1 | – | 92 | 2.6 | 28 | – | 5.9 | 8.3 | – | –
15 | Cc1cc(C)c(C(=O)Nc2ccc(-n3nc(C(F)(F)F)cc3C(F)(F)F)cc2)cn1 | – | 290 | – | > 34 | 41 | 33 | 64 | 1.3 | –
16 | O=C(Nc1ccc(-n2nc(C(F)(F)F)cc2C(F)(F)F)cc1)c1nccs1 | – | 460 | – | > 22 | 37 | – | – | – | –

Row | Structure (SMILES) | inhibition (Jurkat [1]) [%] | IC50 [2] [nM] | IC50 [3] [µM] | Ratio IC50 (Jurkat [4]) | inhibition (PC-12) [%] | IC50 (Jurkat [5]) [nM] | inhibition in vivo at 30 mg/kg (Mus musculus [6]) [%] | ED50 (Rattus norvegicus) [mg/kg] | ED50 (Mus musculus [7]) [mg/kg]
17 | O=C(Nc1ccc(-n2nc(C(F)(F)F)cc2C(F)(F)F)cc1)c1cncc(Cl)c1 | – | 110 | – | > 91 | 31 | 34 | 42 | – | –
18 | O=C(Nc1ccc(-n2nc(C(F)(F)F)cc2C(F)(F)F)cc1)c1cncc(F)c1 | – | 77 | – | > 130 | 27 | 18 | 44 | – | –
19 | O=C(Nc1ccc(-n2nc(C(F)(F)F)cc2C(F)(F)F)cc1)c1cccnc1 | – | 250 | – | > 40 | 30 | 93 | 62 | – | –
20 | O=C(Nc1ccc(-n2nc(C(F)(F)F)cc2C(F)(F)F)cc1)c1cnccc1C(F)(F)F | – | 430 | 2 | 5 | – | – | – | – | –
21 | Cc1nnsc1C(=O)Nc1ccc(-n2nc(C(F)(F)F)cc2C(F)(F)F)cc1 | – | 150 | 4.7 | 31 | – | 17 | 100 | 2.4 | 1.1
22 | Nc1ccncc1C(=O)Nc1ccc(-n2nc(C(F)(F)F)cc2C(F)(F)F)cc1 | – | 780 | 2.4 | 3.1 | – | – | – | – | –
23 | Cc1ccncc1C(=O)Nc1ccc(-n2nc(C(F)(F)F)cc2C(F)(F)F)cc1 | – | 290 | 6.3 | 20 | – | – | – | – | –
24 | Cc1cncc(C(=O)Nc2ccc(-n3nc(C(F)(F)F)cc3C(F)(F)F)cc2)c1 | – | 210 | 3.1 | 15 | – | – | – | – | –
25 | Cc1nnsc1C(=O)Nc1ccc(-n2nc(C(F)(F)F)cc2Cl)cc1 | – | 82 | 2.9 | 35 | – | 15 | 42 | – | –
26 | O=C(Nc1ccc(-n2nc(C(F)(F)F)cc2C(F)(F)F)cc1)c1cccnc1Cl | – | 240 | 4.5 | 19 | – | – | – | – | –
27 | Cc1nnsc1C(=O)Nc1ccc(-n2nc(C(F)(F)F)cc2C)cc1 | – | 220 | – | > 45 | 46 | 18 | 24 | – | –
28 | COc1ccncc1C(=O)Nc1ccc(-n2nc(C(F)(F)F)cc2C(F)(F)F)cc1 | – | 230 | 4.8 | 21 | – | – | – | – | –
29 | O=C(Nc1ccc(-n2nc(C(F)(F)F)cc2C(F)(F)F)cc1)c1cncc(Br)c1 | – | 150 | – | > 67 | 29 | 24 | 17 | – | –
30 | O=C(Nc1ccc(-n2nc(C(F)(F)F)cc2C(F)(F)F)cc1)c1cccnc1O | – | 3300 | – | – | – | – | – | – | –
31 | Cc1ccc(-c2cc(C(F)(F)F)nn2-c2ccc(NC(=O)c3snnc3C)cc2)cc1 | – | 720 | 2.5 | 3.5 | – | – | – | – | –
